What was measured:
[1] = feces at 2 h p.i.; ref [14]; cited from earlier work
[2] = Biodistribution of 99mTc radiotracer in tumor-bearing mice; assay type: in vivo, BALB/c nude mice; conditions: female, BALB/c nude, mouse, iv, 0.1 MBq, total radioactivity
Method in brief: (§1)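 Female BALB/c nude mice (4–5 weeks, 16–20 g) carried U87MG cells (5 × 10^6, s.c. shoulder flank) and were used at a tumor volume of ~400 mm3 (~10 days). Each received ~0.1 MBq of 99mTc tracer (~2 ng HYNIC conjugate) in saline by tail vein. Five animals were killed per time point (5, 30, 60, 120 min p.i.). Organs were weighed and γ-counted as %ID/g, and tumor-to-background ratios were reported as mean ± SD.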

[3] = Metabolism; assay type: in vivo; conditions: athymic nude mice (n = 3); ~10 MBq tail vein; feces at 2 h p.i.; radio-HPLC
Method in brief: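 Athymic nude mice (n = 3) received ~10 MBq tracer i.v. Feces collected at 120 min p.i. were counted, suspended in 20% aqueous acetonitrile, vortexed ~5 min and centrifuged at 8,000 rpm. The supernatant was counted, filtered at 0.20 µm and run on radio-HPLC (C8, 1 mL/min; 25 mM NH4OAc pH 6.8/acetonitrile, isocratic 5 min then gradient to 60% acetonitrile at 20 min).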

[4] = test system: integrin αvβ3; assay: Monitoring αvβ3 expression by SPECT/CT in three tumor models; assay type: in vivo, athymic nu/nu mice; conditions: SPECT/CT of tumor-bearing athymic nude mice, ~50 MBq
Method in brief: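 Female athymic nu/nu mice (4–5 weeks) received 5 × 10^6 cells in 0.1 mL saline: U87MG and PC-3 into shoulder flanks, MDA-MB-435 into breast fat pads. At tumor sizes of 0.1–0.5 g, they were given tracer i.v. and imaged on a multi-pinhole (1.0 mm) SPECT/CT at 60 min p.i. under ~3.0% isoflurane. Tumor ROIs came from CT, and activity was converted via a γ-counter-calibrated standard curve to %ID/g, assuming ~1 g/cm3.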

[5] = test system: BALB/c nude mice bearing U87MG human glioma xenografts; assay: Biodistribution of 99mTc radiotracer in tumor-bearing mice; assay type: in vivo; conditions: BALB/c nude mice with U87MG xenografts, mean ± SD, n = 5
Method in brief: as §1

In the case of `N=C(N)NCCC[C@@H]1NC(=O)[C@H](CCCCNC(=O)CCOCCOCCOCCOCCNC(=O)CC[C@H](NC(=O)CCOCCOCCOCCOCCNC(=O)c2ccc(NN)nc2)C(=O)NCCOCCOCCOCCOCCC(=O)NCCCC[C@@H]2NC(=O)[C@@H](Cc3ccccc3)NC(=O)[C@H](CC(=O)O)NC(=O)CNC(=O)[C@H](CCCNC(=N)N)NC2=O)NC(=O)[C@@H](Cc2ccccc2)NC(=O)[C@H](CC(=O)O)NC(=O)CNC1=O` [^99mTc-3P-RGD2, [^99mTc(HYNIC-3P-RGD2)(tricine)(TPPTS)], metal not drawn], the “Radiotracer remaining intact in the feces samples” value [1] is given as 70%, the tissue uptake at 2 h ([2]; blood) is given as 0.32 ± 0.06 %ID/g and the tissue uptake at 0.5 h ([2]; brain) is given as 0.41 ± 0.17 %ID/g. The tissue uptake at 1 h ([2]; brain) was 0.41 ± 0.05 %ID/g, the tissue uptake at 2 h ([2]; brain) was 0.23 ± 0.09 %ID/g and the tissue uptake at 1 h ([2]; eyes) was 2.57 ± 0.59 %ID/g. The tissue uptake at 2 h ([2]; eyes) was 2.12 ± 0.86 %ID/g, the tissue uptake at 0.5 h ([2]; heart) was 3.48 ± 0.45 %ID/g and the tissue uptake at 1 h ([2]; heart) was 3.13 ± 0.44 %ID/g. The tissue uptake at 2 h ([2]; heart) was 2.07 ± 0.75 %ID/g, the tissue uptake at 0.5 h ([2]; intestine) was 4.24 ± 1.54 %ID/g and the tissue uptake at 1 h ([2]; intestine) was 5.45 ± 1.47 %ID/g. The tissue uptake at 2 h ([2]; intestine) was 3.37 ± 1.32 %ID/g, the tissue uptake at 0.5 h ([2]; kidneys) was 32.9 ± 2.94 %ID/g and the tissue uptake at 1 h ([2]; kidneys) was 24.6 ± 3.59 %ID/g. The tissue uptake at 2 h ([2]; kidneys) was 19.1 ± 2.6 %ID/g, the tissue uptake at 0.5 h ([2]; liver) was 5.82 ± 0.79 %ID/g and the tissue uptake at 1 h ([2]; liver) was 4.83 ± 0.6 %ID/g. For the same compound, the tissue uptake at 2 h ([2]; liver) was 4.52 ± 0.76 %ID/g, the tissue uptake at 0.5 h ([2]; lungs) was 4.24 ± 0.87 %ID/g and the tissue uptake at 1 h ([2]; lungs) was 3.5 ± 1.01 %ID/g. It also gave a tissue uptake at 2 h ([2]; lungs) of 2.39 ± 0.71 %ID/g, a tissue uptake at 0.5 h ([2]; muscle) of 2.25 ± 0.48 %ID/g and a tissue uptake at 1 h ([2]; muscle) of 1.5 ± 0.49 %ID/g. For the same compound, the tissue uptake at 2 h ([2]; muscle) was 1.23 ± 0.21 %ID/g, the tissue uptake at 0.5 h ([2]; spleen) was 5.03 ± 0.45 %ID/g and the tissue uptake at 1 h ([2]; spleen) was 4.02 ± 0.7 %ID/g. It also gave a tissue uptake at 2 h ([2]; spleen) of 3.8 ± 0.5 %ID/g, a tissue to tissue ratio at 0.5 h ([2]; tumor / blood) of 4.33 ± 0.12 and a tissue to tissue ratio at 1 h ([2]; tumor / blood) of 5.86 ± 2.21. It also gave a tissue to tissue ratio at 2 h ([2]; tumor / blood) of 12 ± 3.62, a tissue to tissue ratio at 0.5 h ([2]; tumor / liver) of 1.16 ± 0.54 and a tissue to tissue ratio at 1 h ([2]; tumor / liver) of 1.1 ± 0.54. It also gave a tissue to tissue ratio at 2 h ([2]; tumor / liver) of 0.84 ± 0.1, a tissue to tissue ratio at 0.5 h ([2]; tumor / lung) of 1.52 ± 0.74 and a tissue to tissue ratio at 1 h ([2]; tumor / lung) of 1.33 ± 0.52. For the same compound, the tissue to tissue ratio at 2 h ([2]; tumor / lung) was 1.74 ± 0.63, the tissue to tissue ratio at 0.5 h ([2]; tumor / muscle) was 1.85 ± 1.38 and the tissue to tissue ratio at 1 h ([2]; tumor / muscle) was 2.25 ± 1.56. It also gave a tissue to tissue ratio at 2 h ([2]; tumor / muscle) of 3.09 ± 0.4, a tissue uptake at 0.5 h ([2]; tumor) of 6.77 ± 1.3 %ID/g and a tissue uptake at 1 h ([2]; tumor) of 4.62 ± 0.57 %ID/g. For the same compound, the tissue uptake at 2 h ([2]; tumor) was 3.93 ± 0.63 %ID/g, the tissue uptake at 0.5 h ([2]; whole blood) was 1.54 ± 0.14 %ID/g and the tissue uptake at 1 h ([2]; whole blood) was 0.87 ± 0.1 %ID/g.
In the case of “[^99mTc(HYNIC-4P-RGD3)(tricine)(TPPTS)] (head to tail) [^99mTc-4P-RGD3]”, the “Radiotracer remaining intact in the feces sample” value [3] is reported as “More than 95%”, the “Ranking order of tumor uptake values among tumor models” value [4] is reported as “U87MG > MDA-MB-435 >> PC-3” and the Tumor/Blood ratio ([5]; 5 min p.i.) is reported as 1.23 ± 0.34. The Tumor/Liver ratio ([5]; 5 min p.i.) was 0.55 ± 0.16, the Tumor/Lung ratio ([5]; 5 min p.i.) was 0.69 ± 0.15 and the Tumor/Muscle ratio ([5]; 5 min p.i.) was 1.80 ± 0.48. It also gave a Tumor/Blood ratio ([5]; 30 min p.i.) of 3.69 ± 0.48, a Tumor/Liver ratio ([5]; 30 min p.i.) of 0.79 ± 0.11 and a Tumor/Lung ratio ([5]; 30 min p.i.) of 1.07 ± 0.13. For the same compound, the Tumor/Muscle ratio ([5]; 30 min p.i.) was 2.29 ± 0.34, the Tumor/Blood ratio ([5]; 60 min p.i.) was 6.21 ± 2.34 and the Tumor/Liver ratio ([5]; 60 min p.i.) was 0.87 ± 0.25. It also gave a Tumor/Lung ratio ([5]; 60 min p.i.) of 1.08 ± 0.25, a Tumor/Muscle ratio ([5]; 60 min p.i.) of 1.78 ± 0.69 and a Tumor/Blood ratio ([5]; 120 min p.i.) of 8.21 ± 1.71. The Tumor/Liver ratio ([5]; 120 min p.i.) was 0.70 ± 0.19, the Tumor/Lung ratio ([5]; 120 min p.i.) was 1.45 ± 0.22 and the Tumor/Muscle ratio ([5]; 120 min p.i.) was 2.79 ± 0.55.
